{
  "source": "paper PMC5508335",
  "about": "(Journal of Veterinary Internal Medicine, 2017)",
  "molecules": {"B1": {"name": "C1‐INH: human recombinant C1-esterase Inhibitor (protein, UniProt P05155 23-500, looked up)", "Plasma protease C1 inhibitor": "NPNATSSSSQDPESLQDRGEGKVATTVISKMLFVEPILEVSSLPTTNSTTNSATKITANTTDEPTTQPTTEPTTQPTIQPTQPTTQLPTDSPTQPTTGSFCPGPVTLCSDLESHSTEAVLGDALVDFSLKLYHAFSAMKKVETNMAFSPFSIASLLTQVLLGAGENTKTNLESILSYPKDFTCVHQALKGFTTKGVTSVSQIFHSPDLAIRDTFVNASRTLYSSSPRVLSNNSDANLELINTWVAKNTNNKISRLLDSLPSDTRLVLLNAIYLSAKWKTTFDPKKTRMEPFHFKNSVIKVPMMNSKKYPVAHFIDQTLKAKVGQLQLSHNLSLVILVPQNLKHRLEDMEQALSPSVFKAIMEKLEMSKFQPTLLTLPRIKVTTSQDMLSIMEKLEFFDFSYDLNLCGLTEDPDLQVSAMQHQTVLELTETGVEAAAASAISVARTLLVFEVQQPFLFVLWDQQHKFPVFMGRVYDPRA"}},
  "key": {"[1]": {"test_system": "beagles with and without MVMD", "assay": "Dobutamine stress echocardiography in beagles with mitral valve disease", "assay_type": "in vivo, dog"}, "[2]": {"test_system": "canine osteosarcoma cell lines", "assay": "Combination with MCT1/4 small molecule inhibitors in canine osteosarcoma cells", "assay_type": "cell-based, dog"}, "[3]": {"test_system": "dogs given PEG before colonoscopy", "assay": "Anti-emetic before orogastric PEG administration", "assay_type": "in vivo, dog", "summary_of_the_method": "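46 dogs with naturally occurring disease needed PEG bowel cleansing before colonoscopy. They were randomized to one of two anti-emetics given SC 30 minutes before orogastric-tube PEG at 66 ml/kg. PEG was repeated 2 hours later without repeating the anti-emetic. Administration was by or under supervision of blinded authors. Vomiting and regurgitation were recorded after each PEG dose.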"}, "[4]": {"assay_type": "in vivo, cats", "settings": "one 1.87 mg oral dose"}, "healthy beagles": {"test_system": "healthy beagles", "assay": "Serum cPLI after high-dose prednisolone in healthy beagles", "assay_type": "in vivo, dog", "settings": "4 mg/kg/day SC for 2 or 3 weeks; six beagles"}, "[5]": {"test_system": "dogs with idiopathic IMPA", "assay": "Retrospective outcome of dogs with idiopathic IMPA", "settings": "dog, in vivo"}, "[6]": {"test_system": "dogs with ventricular tachyarrhythmias", "assay": "Echocardiogram and 5-minute ECG before and after oral sotalol", "assay_type": "in vivo, dog"}, "[7]": {"test_system": "Dobermans with CHF due to DCM", "assay": "Randomized placebo-controlled survival trial in Dobermans with CHF due to DCM", "assay_type": "in vivo, dog", "settings": "50 mg twice daily plus standard therapies; 34 dogs; time to cardiac death"}, "[8]": {"test_system": "dogs with gastrointestinal stromal tumors", "assay": "Retrospective evaluation of toceranib in canine GIST", "assay_type": "in vivo, dog"}, "[9]": {"test_system": "fecal microbiota of healthy dogs", "assay": "Fecal microbiota qPCR Dysbiosis Index after oral tylosin", "assay_type": "in vivo, dog", "settings": "20 mg/kg q12 hr for 7 days", "summary_of_the_method": "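Ten healthy pet dogs were randomized double-blind to oral test compound at 20 mg/kg (n = 6) or placebo capsule (n = 4), given q12 hr for 7 days. Dogs stayed on their usual diet. Fecal samples were taken on days 0, 7, 10, 21 and 63, and a fecal score (1–7) was recorded daily during dosing.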"}, "[10]": {"test_system": "healthy purpose-bred dogs", "assay": "Isoglycemic clamp in healthy dogs", "assay_type": "in vivo, dog", "settings": "2.4 nmol/kg SC"}, "[11]": {"test_system": "adrenal cortisol production", "assay": "ACTH stimulation test, serum cortisol by radioimmunoassay", "assay_type": "in vivo, dog", "settings": "± SEM", "summary_of_the_method": "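Dogs: 5 healthy controls and 10 previously diagnosed with hyperadrenocorticism. Each dog had two ACTH stimulation tests, one with a reference tetracosactrin product (0.04 mL/kg IV) and one with the test ACTH preparation (0.08 mL/kg IV). Blood was drawn just before injection and 60 minutes after. Serum cortisol was measured by validated radioimmunoassay and reported as mean ± SEM.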"}, "canine complement": {"test_system": "canine complement", "assay_type": "biochemical, dog", "settings": "dose curves, at the doses evaluated"}, "[12]": {"settings": "G2 MVMD, DIVEd/Ao less than 2.8"}},
  "data": [
    {"molecule": "CC(CCc1ccc(O)cc1)NCCc1ccc(O)c(O)c1", "note": "(stereo not shown) [dobutamine]", "values": [
      {"measurement": "difference between pre and post stress EF%", "setting": "[1]; G1 control group", "value": "0.25 ± 0.08"},
      {"measurement": "difference between pre and post stress FS%", "setting": "[1]; G1 control group, 5 then 10 μg/kg/minute infusion", "value": "0.44 ± 0.14"},
      {"measurement": "difference between pre and post stress EF%", "setting": "[1]; [12]", "value": "0.30 ± 0.08"},
      {"measurement": "difference between pre and post stress FS%", "setting": "[1]; [12]", "value": "0.49 ± 0.13"},
      {"measurement": "difference between pre and post stress EF%", "setting": "[1]; G3 MVMD, DIVEd/Ao above 2.8", "value": "0.13 ± 0.09"},
      {"measurement": "difference between pre and post stress FS%", "setting": "[1]; G3 MVMD, DIVEd/Ao above 2.8", "value": "0.19 ± 0.14"}
    ]},
    {"molecule": "COc1cccc2c1C(=O)c1c(O)c3c(c(O)c1C2=O)C[C@@](O)(C(=O)CO)C[C@@H]3O[C@H]1C[C@H](N)[C@H](O)[C@H](C)O1", "note": "[doxorubicin]", "values": [
      {"measurement": "activity in the presence of MCT1 and MCT4 small molecule inhibitors", "setting": "[2]", "value": "Synergistic activity"}
    ]},
    {"molecule": "CN(C)C(=N)N=C(N)N", "note": "[metformin]", "values": [
      {"measurement": "activity in the presence of MCT1 and MCT4 small molecule inhibitors", "setting": "[2]", "value": "Synergistic activity"}
    ]},
    {"molecule": "CCN(CC)CCNC(=O)c1cc(Cl)c(N)cc1OC", "note": "[metoclopramide]", "values": [
      {"measurement": "incidence of regurgitation", "setting": "[3]; PEG Dose 1", "value": 52.4, "unit": "%"},
      {"measurement": "incidence of vomiting", "setting": "[3]; PEG Dose 1, anti-emetic SC 30 minutes before", "value": 23.8, "unit": "%"},
      {"measurement": "incidence of regurgitation", "setting": "[3]; PEG Dose 2", "value": 31.6, "unit": "%"},
      {"measurement": "incidence of vomiting", "setting": "[3]; PEG Dose 2", "value": 21.1, "unit": "%"}
    ]},
    {"molecule": "CN1CCN2c3ncccc3Cc3ccccc3C2C1", "note": "(stereo not shown) [mirtazapine]", "values": [
      {"measurement": "AUC, liver disease cats versus AMC cats", "setting": "[4]", "value": "not significantly different"}
    ]},
    {"molecule": "C[C@]12C=CC(=O)C=C1CC[C@@H]1[C@@H]2[C@@H](O)C[C@@]2(C)[C@H]1CC[C@]2(O)C(=O)CO", "note": "[prednisolone]", "values": [
      {"measurement": "serum cPL concentration after versus before treatment", "setting": "healthy beagles", "value": "significantly higher after than before treatment"},
      {"measurement": "dogs relapsed during tapering of medication", "setting": "[5]", "value": "13/23"},
      {"measurement": "median treatment duration", "setting": "[5]", "value": 397, "unit": "days"}
    ]},
    {"molecule": "CC(C)NCC(O)c1ccc(NS(C)(=O)=O)cc1", "note": "(stereo not shown) [sotalol]", "values": [
      {"measurement": "EF, mean percent change ± SD", "setting": "[6]; 2–3 hours post-sotalol", "value": "−13 ± 16", "unit": "%"},
      {"measurement": "FS, mean percent change ± SD", "setting": "[6]; 2–3 hours post-sotalol", "value": "−14 ± 11", "unit": "%"},
      {"measurement": "LVSA, mean percent change ± SD", "setting": "[6]; 2–3 hours post-sotalol", "value": "−10 ± 12", "unit": "%"},
      {"measurement": "heart rate, mean percent change ± SD", "setting": "[6]; 2–3 hours post-sotalol 2.5 ± 0.2 mg/kg PO, n = 27", "value": "−18 ± 16", "unit": "%"}
    ]},
    {"molecule": "CC(=O)S[C@@H]1CC2=CC(=O)CC[C@]2(C)[C@H]2CC[C@@]3(C)[C@@H](CC[C@@]34CCC(=O)O4)[C@H]12", "note": "[spironolactone]", "values": [
      {"measurement": "median survival time", "setting": "[7]", "value": 183, "unit": "days"}
    ]},
    {"molecule": "Cc1[nH]c(/C=C2\\C(=O)Nc3ccc(F)cc32)c(C)c1C(=O)NCCN1CCCC1", "note": "[toceranib]", "values": [
      {"measurement": "dogs experiencing adverse events", "setting": "[8]; 16/28, majority Grade 1 or 2 gastrointestinal toxicities", "value": 57, "unit": "%"},
      {"measurement": "Clinical benefit (CB)", "setting": "[8]; all dogs, 26/28", "value": 93, "unit": "%"},
      {"measurement": "Clinical benefit (CB)", "setting": "[8]; dogs with gross disease, 5/7", "value": 71, "unit": "%"},
      {"measurement": "Clinical benefit (CB)", "setting": "[8]; dogs with microscopic disease", "value": "21/21"}
    ]},
    {"molecule": "CC[C@H]1OC(=O)C[C@@H](O)[C@H](C)[C@@H](O[C@@H]2O[C@H](C)[C@@H](O[C@H]3C[C@@](C)(O)[C@@H](O)[C@H](C)O3)[C@H](N(C)C)[C@H]2O)[C@@H](CC=O)C[C@@H](C)C(=O)/C=C/C(C)=C/[C@@H]1CO[C@@H]1O[C@H](C)[C@@H](O)[C@@H](OC)[C@H]1OC", "note": "[tylosin]", "values": [
      {"measurement": "development of diarrhea", "setting": "[9]", "value": "None of the dogs in either group developed diarrhea"},
      {"measurement": "Dysbiosis Index, median", "setting": "[9]; day 7, 6 dogs, day 0 −6.5", "value": 2.9}
    ]},
    {"molecule": "Insulin glargine [Toujeo]", "values": [
      {"measurement": "dogs with peakless time-action profile", "setting": "[10]", "value": "4/8"},
      {"measurement": "duration of action, median", "setting": "[10]", "value": 16.3, "unit": "h"},
      {"measurement": "peak of action, median", "setting": "[10]", "value": 6.3, "unit": "h"},
      {"measurement": "Median onset of action", "setting": "[10]; 8 healthy dogs", "value": 4.0, "unit": "h"}
    ]},
    {"molecule": "corticotropin (SYSMEHFRWGKPVGKKRRPVKVYPNGAEDESAEAFPLEF; Corticotropin; UniProt P01189 138-176, looked up) [Acthelea]", "values": [
      {"measurement": "post-ACTH serum cortisol", "setting": "[11]; control group, 5 healthy dogs, 60 minute post IV", "value": "9.00 ± 0.71", "unit": "µg/dL"},
      {"measurement": "after ACTH serum cortisol", "setting": "[11]; treated group, 10 dogs with hyperadrenocorticism on trilostano", "value": "7.90 ± 2.1", "unit": "µg/dL"}
    ]},
    {"molecule": "B1", "values": [
      {"measurement": "inhibition of canine complement-mediated hemolysis", "setting": "canine complement", "value": "dose‐dependent inhibition"}
    ]}
  ]
}
